Results from the EternaBench riboswitch data.

Tests used:
MS2 coat protein [1] = assay: apparent Kd, MS2 coat protein; higher = weaker binding; RNA-MaP array; theophylline 2 mM where present
Method in brief: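 Stalled E. coli RNA polymerase transcribed the designs on Illumina sequencing-chip clusters. SNAP-549-labelled MS2 coat protein was titrated from 0.7 or 1.5 nM, doubling to 3 µM, without and then with constant ligand, in 100 mM Tris-HCl pH 7.5, 80 mM KCl, 4 mM MgCl2, BSA, DTT, yeast tRNA and Tween-20. Per-cluster binding curves were fitted to green signal normalised to red-channel RNA signal and control-cluster median Fmax. The apparent Kd is the median of the filtered fits.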

MS2 coat protein [2] = assay: apparent Kd, MS2 coat protein; higher = weaker binding; RNA-MaP array
Method in brief: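 RNA designs were transcribed from sequenced DNA templates on an Illumina sequencing chip and then incubated at room temperature with fluorescently labeled MS2 coat protein at 1.5 nM to 3 μM, with or without input ligand, in Tris-HCl pH 7.5 buffer containing KCl, MgCl2, BSA, DTT, tRNA and Tween20. Incubation lasted 0.8–1.5 h at the lowest protein concentrations and 10–20 min at the highest. Apparent Kd is the median of binding-curve fits made for each cluster. Designs measured on fewer than 10 clusters were excluded.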

[3] = designed as: OFF switch for theophylline, no ligand
[4] = ligand present: theophylline, designed as: OFF switch for theophylline
[5] = designed as: ON switch for theophylline, no ligand
[6] = ligand present: theophylline, designed as: ON switch for theophylline
[7] = designed as: ON switch for flavin mononucleotide, no ligand
[8] = ligand present: flavin mononucleotide, designed as: ON switch for flavin mononucleotide
[9] = designed as: OFF switch for flavin mononucleotide, no ligand
[10] = ligand present: flavin mononucleotide, designed as: OFF switch for flavin mononucleotide

Sequence | apparent Kd (MS2 coat protein [1]; [3]) | apparent Kd (MS2 coat protein [1]; [4]) | apparent Kd (MS2 coat protein [1]; [5]) | apparent Kd (MS2 coat protein [1]; [6]) | further results
GAUGAACUAUUUGAUACCAGACUACAUGAGGAUCACCCAUGUGAGUUUAUACUUCAGUCAGUCCCUUGGCAGCAAAUAGUUUAUC | 44.9 nM | 99.3 nM |  |  | 
UUAAAUGUGACGGAUACCAGCGUGUUGUAGAACAUGAGGAUCACCCAUGUAGUGAUCAUGCGCCCUUGGCAGCUGGUAUGUUUGA |  |  | 379 nM | 607 nM | 
ACAUGAGGGAUGGAUACCAGCGACAUGAGGAUCACCCAUGUAUGAGGAUCAGCCAUGUUAUGCCCUUGGCAGCCACGAACAUCAG | 26.6 nM | 226 nM |  |  | 
CGCUACGUAACUGAUACCAGUGUACUGACAUGAGGAUCACCCAUGUUGGGUUUUGUUGUACACCCUUGGCAGCAGAAUCGUAGCG | 70.3 nM | 95.3 nM |  |  | 
AUAAGUACGUCAGAUACCAGACAGCCAGACUUACAUGAGGAUCACCCAUGUGGAUGGACGGUCCCUUGGCAGCUGGCCGCAAAAG |  |  | 213 nM | 14.2 nM | 
UACAGUACAACAGAUACCAGACAGUACUCUAGAUUGCAACAUGAGGAUCACCCAUGUAUAGUCCCUUGGCAGCUGUAAUGGGUGA |  |  | 180 nM | 441 nM | 
CAGAACAUGAGGAUCACCCAUGUCAGGGAUACCAGCUCAGACAUGGGCCCUUGGCAGCUCUGUGGCUGACGAAAGUCAGCAUCUG |  |  | 60.8 nM | 185 nM | 
GACAUGAGGAUAGAUACCAGCGACAUGAGGAUCACAUGAGGAUCACCCAUGUGUAGUAUACGCCCUUGGCAGCUAACAUGAGGAU |  |  | 108 nM | 94 nM | 
ACUCGGUGUUUGUUGCUCCGAGUACGUGAUACCAGUUAAUUUUAUGGCCCUUGGCAGCAUGGGACAUGAGGAUCACCCAUGUUUA |  |  | 375 nM | 396 nM | 
GCACCAGGUACGGAUACCAGACUCUGCCGAUUGGGUGAACAUGAGGAUCACCCAUGUUAGGUCCCUUGGCAGCCGUACCUGGUGC | 28.3 nM | 487 nM |  |  | 
AUACCUAAUGUUACGUUUUCCUUUUCAGAUACCAGACUUUACGUUGUCCCUUGGCAGCUGUAUUACAUGAGGAUCACCCAUGUUG |  |  | 22 nM | 29.7 nM | 
UCGUGUAUAACGGAUACCAGUGAGAAGGAUACAUGAGGAUCACCCAUGUGAGUUGAUGUACACCCUUGGCAGCUGUAUAUAUCUA |  |  | 75.5 nM | 49.6 nM | 
GAUAGUUGAAGGGAUACCAGCCUGGACAUGAGGAUCACCCAUGUAGCAUGUUUGAAACUGGGCCCUUGGCAGCCCAUAUUGUGUA |  |  | 22.4 nM | 14.4 nM | 
GAUGAUAUUGCAGAUACCAGACACAUGAGGAUCACCCAUGUCGUUGGGUCGCUGGGUCGUGUCCCUUGGCAGCUGCGAUAUCAUC | 30.7 nM | 263 nM |  |  | 
AUAUUAAAGAGUGAUACCAGACUACAUGAGGAUCACCCAUGUUACAUUUAAAUAUCAUUUGUCCCUUGGCAGCACAUUAAGUACA | 17.4 nM | 13.3 nM |  |  | 
GAUGAUAUUGCAGAUACCAGACACAUGAGGAUCACCCAUGUCGCUGAGUUGCUGGAUCGUGUCCCUUGGCAGCUGCGAUAUCAUC | 19.5 nM | 180 nM |  |  | 
AGUGUUAUAACUGAUACCAGACCUUUGCUUAUACAUGAGGAUCACCCAUGUAAAAUGGCGGUCCCUUGGCAGCAGAGAAUACACA |  |  | 33.5 nM | 12.5 nM | 
CGAGUCCGCUGAUGGGCUAAGUCAGGUGAUACCAGCCACUCCCGCGGCCCUUGGCAGCACAUGAGGAUCACCCAUGUAGGGCUUG | 19.6 nM | 338 nM |  |  | 
ACAUGAGGAUCACCCAUGUAAGGUCUUGAUACCAGACGAGAAGUAGUCCCUUGGCAGCAAAUACGUGAGGGUCACACAUGUGUAA | 23 nM | 46 nM |  |  | 
AUGUCGUUGAAUAUAGCGGCUUGGUGUGAUACCAGAAUGAUCUAAUUCCCUUGGCAGCAUUACAUGAGGAUCACCCAUGUUCAGG |  |  | 24 nM | 23.9 nM | 
GCACUACAUGAGGAUCACCCAUGUGCAGAUACCAGAGGUGUAUGCCUCCCUUGGCAGCUGCGUCGCUCUGGAAGCCUAUUGGUUU |  |  | 15.6 nM | 20.9 nM | 
AGGCAGUAGGUGAUCCACUGCCAAGGUGAUACCAGCAUCGAAAGAUGCCCUUGGCAGCACCAACAUGAGGAUCACCCAUGUAAUA |  |  | 108 nM | 663 nM | 
AUUAUCAUGGUCAUAUAUAUUUCGUCAGAUACCAGACUAGAUAUAGUCCCUUGGCAGCUGUUACAUGAGGAUCACCCAUGUUAUA | 116 nM |  |  |  | 
GGAAUUAAGACUGAUACCAGUCAAGAUAAUCAUAAGAAUAAACAUGAGGAUCACCCAUGUGACCCUUGGCAGCAGACUAAUACCG |  |  | 31 nM | 29.6 nM | 
UGUAACAUGAGGAUCACCCAUGUAAGUGAUACCAGAUAAGUAGUAGUCCCUUGGCAGCAUAUUGGGCAAGUGUAUAGUCUAUACG |  |  | 49.8 nM | 53.5 nM | 
CCUCAUGUGGUGCUGCACAUGAGAGGUGAUACCAGCAUCGAAAGAUGCCCUUGGCAGCACCAACAUGAGGAUCACCCAUGUAAUA |  |  | 57.4 nM | 135 nM | 

Sequence | apparent Kd (MS2 coat protein [1]; [3]) | apparent Kd (MS2 coat protein [1]; [4]) | apparent Kd (MS2 coat protein [1]; [5]) | apparent Kd (MS2 coat protein [1]; [6]) | further results
UGACAUUGCUCAGAUACCAGACAUGAGGAUCACCCAUGUACCAAGGUAAAGAAAUAACGUGUCCCUUGGCAGCUGAGCAAUGUCU | 10.1 nM | 98.8 nM |  |  | 
ACGUCUCGUUUACUCGUGGGUUAGCUCGAUACCAGUAUUCAAACUUACCCUUGGCAGCGACAUGAGGAUCACCCAUGUGCGAAGA | 16.4 nM | 54.9 nM |  |  | 
CGGCCCUCACAUGAGGAUCACCCAUGUGAUACCAGCCUGGAAACAGGCCCUUGGCAGCACAGGUCAUCAAAAGAUGACCAAGCCG | 12.5 nM | 63.9 nM |  |  | 
UUUUAACAUGAGGAUCACCCAUGUAAUGAUACCAGAGACGAAAGUCUCCCUUGGCAGCAUAAUCAUUACAUGAGAUGGAAACAUC |  |  | 30.6 nM | 116 nM | 
GAGCUGAUGUAGAGUGGAUAUCCUUGAGAUACCAGUACAGAAAUGUACCCUUGGCAGCUCUUCUUUACAUGAGGAUCACCCAUGU | 13.1 nM | 17.5 nM |  |  | 
UGACAUUGCUCAGAUACCAGACAUGAGGAUCACCCAUGUGCCAACGUACAAAUAAUAAAUGUCCCUUGGCAGCUGAGCAAUGUCU | 11.4 nM | 35 nM |  |  | 
AGAUUACAUGUUUUAAUAAGAUAAACUGAUACCAGUGUAUAUAUUCACCCUUGGCAGCAGCAACAUGAGGAUCACCCAUGUAUUA |  |  | 16 nM | 15.2 nM | 
AUAAGUAAGUUUUCGUGUUUUAUUACAGAUACCAGACUAUACGUUGUCCCUUGGCAGCUGGAUUACAUGAGGAUCACCCAUGUUG | 24.5 nM | 54.3 nM |  |  | 
AGACAUGAGGAUCACCCAUGUAGCAUGGAUACCAGAUCCAGAUUUAUCCCUUGGCAGCUGUGGUACAGUGAUGGAUUGCUCCUAG | 79 nM | 122 nM |  |  | 
AAUAACAUGAGGAUCACCCAUGUAAAAGAUACCAGAGUGAUGAUCCUCCCUUGGCAGCUUAACGCUGAUUGAUUACAAUCAGCGA |  |  | 57.6 nM | 173 nM | 
AAUAACAUGAGGAUCACCCAUGUAAAAGAUACCAGAGUGAUGAUCCUCCCUUGGCAGCUUAAUAACGCUAUUGGAAACAAUAGCG |  |  | 78.2 nM | 122 nM | 
ACAUGAGGAUCACCCAUGUUCCUCAUUGAUACCAGUGAAUUUAGACGCCCUUGGCAGCGAGUUUUUUUAUAAGUUUUUUUUUUUU | 665 nM | 1160 nM |  |  | 
GGUGGCUGGACUGAUACCAGCCACCACCGAUAGACCACAUGAGGAUCACCCAUGUUGGGUGGCCCUUGGCAGCAGUCUAGCUGCC |  |  | 561 nM | 1240 nM | 
CUCGAGUUAUGAGAUACCAGACUAUAGUUUACAUGAGGAUCACCCAUGUUAUGGGUGGUAGUCCCUUGGCAGCUCAUAUGUUUAA | 225 nM | 812 nM |  |  | 
GGCUUCCCAAGAGGAUAUGCGGUAAUUAUCUACAUGAGGAUCACCCAUGUUUUUAACUCAAGUCCGCAGAAGGCUUAAGGAUAU |  |  |  |  | apparent Kd (MS2 coat protein [2]; [7]): 5.13 nM; apparent Kd (MS2 coat protein [2]; [8]): 5 nM
GCAUAAGAUCAGAAGGGUAAUUUGUAACAACAUACAGGAUAUGAGGAAACAUGAGGAUCACCCAUGUGAAGCGAAAACAGAAAU |  |  |  |  | apparent Kd (MS2 coat protein [2]; [7]): 15.5 nM; apparent Kd (MS2 coat protein [2]; [8]): 11.4 nM
GUCUCUCGCUUAGGAUAUCAGCACGAUUAUCCCUGAGAAGGAAGUGACAGACAUGAGGAUCACCCAUGUAUCCAAGGUUCGAAG |  |  |  |  | apparent Kd (MS2 coat protein [2]; [9]): 15.6 nM; apparent Kd (MS2 coat protein [2]; [10]): 15 nM
UAAGAGUCGGCAGGAUAUGUCCCUUGAGCGCAGACAGAAGGGCCACUAUCUUUCACAUGAGGAUCACCCAUGUCCUCCCUGGAG |  |  |  |  | apparent Kd (MS2 coat protein [2]; [9]): 49 nM; apparent Kd (MS2 coat protein [2]; [10]): 61.6 nM
UGUGACCGCCAUUCUCGCGACAUGAGGAUCACCCAUGUUUCCAGAAGGCUCCAGGCUUGUGCUCGAGAGGAUAUGGGAAGAUUC |  |  |  |  | apparent Kd (MS2 coat protein [2]; [9]): 28.4 nM; apparent Kd (MS2 coat protein [2]; [10]): 26.5 nM
AUUGACUCAGAGAAGGGACUCAACAUGAGGAUCACCCAUGUUCUUUCGAAUAAAGGCUCUUAGGGUCAGGAUAUCUGUACGUAA |  |  |  |  | apparent Kd (MS2 coat protein [2]; [7]): 9.6 nM; apparent Kd (MS2 coat protein [2]; [8]): 9.99 nM
GUUCAACGGUGAGGAUAUUGCAGUACGUACGCACAAGAAGGCACUCCAUAGCACAGGGUGCACAUGAGGAUCACCCAUGUGGUC |  |  |  |  | apparent Kd (MS2 coat protein [2]; [9]): 494 nM; apparent Kd (MS2 coat protein [2]; [10]): 224 nM
AUGCACGGGCUAAUCUGCGAUUGGCACGAUACCAGAGAUCAAGACCUCCCUUGGCAGCGUGUCACAUGAGGAUCACCCAUGUGGA |  |  |  |  | apparent Kd (MS2 coat protein [2]; [3]): 131 nM; apparent Kd (MS2 coat protein [2]; [4]): 94.8 nM
UCCCGACAUGAGGAUCACCCAUGUGGACAGUACACAGGAUAUUAACUCAUUACAAUAGAAUAAGAAGGGUGGUACC |  |  |  |  | apparent Kd (MS2 coat protein [2]; [7]): 69.1 nM; apparent Kd (MS2 coat protein [2]; [8]): 47.1 nM
AGAGCACAUGAGGAUCACCCAUGUUAGGAUAUAAGUCUGGAUCUACCUGAGCCCGAUCUUAGAAGGAACGGUGU |  |  |  |  | apparent Kd (MS2 coat protein [2]; [9]): 11 nM; apparent Kd (MS2 coat protein [2]; [10]): 11.6 nM
AGGGCACAUGAGGAUCACCCAUGUAAGGAUAUGGACUUUUUUGCUGUAGUAAUCAUCUCCAGAAGGUACGUCUU |  |  |  |  | apparent Kd (MS2 coat protein [2]; [9]): 24.4 nM; apparent Kd (MS2 coat protein [2]; [10]): 19.6 nM
